# Laboratory results reported in ChEMBL document CHEMBL2029242 (J Med Chem, 2012).
# pIC50, pKd: −log10 of the molar value.
# Experiments:
# A-375 = test: Cytotoxicity against human A375 cells expressing BRAF V600E mutant after 72 hrs by cell titer blue assay; type: functional, cell-based; settings: A-375, 72 h
# How it was run: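 Cells were grown in ATCC-recommended media and kept overnight in 0.5% serum. They were then exposed to compound for 72 h, and Cell Titer Blue was added for 3 h. EC50 came from fluorometric concentration−response curves, run in duplicate and repeated at least once.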
# [1] = target: T1, Serine/threonine-protein kinase B-raf (Homo sapiens, UniProt P15056, V600E)
# [2] = target: T1, Serine/threonine-protein kinase B-raf; remark: listed apart in the source
# [3] = AUC (infinity) in Sprague-Dawley rat at 10 mg/kg, po; type: ADME, organism-based; parameters: time infinity, dose 10 mg/kg, route oral; settings: plasma
# How it was run: (§1)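 Single-dose PK. Rats: male Sprague−Dawley, jugular-catheterized, 1 mg/kg iv in 3:1 PEG400/water (n = 2) and 10 mg/kg po in Pharmatek #6 (n = 3). Female athymic nude mice: 100 mg/kg po in Pharmatek #6 (n = 3). Beagle dogs and male cynomolgus monkeys (n = 3): crossover, 1 mg/kg iv and 10 mg/kg po in 22% HPβCD, overnight fast. Plasma LC-MS/MS to 24 h; noncompartmental parameters, mean ± SD.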
# [4] = Cmax in Sprague-Dawley rat at 10 mg/kg, po; type: ADME, organism-based; parameters: dose 10 mg/kg, route oral; settings: in vivo; how it was run: as §1
# [5] = Tmax in Sprague-Dawley rat at 10 mg/kg, po; type: ADME, organism-based; parameters: dose 10 mg/kg, route oral; settings: in vivo
# How it was run: (§2)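 Male Sprague-Dawley rats (250–350 g, jugular-catheterized) received a single dose either iv at 1 mg/kg in 3:1 PEG400/water (n = 2) or po at 10 mg/kg in Pharmatek #6 (n = 3). Plasma was sampled at 5 min (iv only), 15 and 30 min, and 1, 2, 4, 6 and 24 h. Samples were analyzed by LC-MS/MS after acetonitrile precipitation. Parameters came from noncompartmental linear-trapezoidal analysis of individual animals.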
# [6] = Clearance in Sprague-Dawley rat at 1 mg/kg, iv and 10 mg/kg, po; type: ADME, organism-based; settings: in vivo; how it was run: as §1
# [7] = Volume of distribution in Sprague-Dawley rat at 1 mg/kg, iv and 10 mg/kg, po; type: ADME, organism-based; settings: in vivo; how it was run: as §2
# [8] = Terminal half life in Sprague-Dawley rat at 1 mg/kg, iv and 10 mg/kg, po; type: ADME, organism-based; settings: in vivo, read-out: beta t1/2 (converted); how it was run: as §2
# [9] = Oral bioavailability in Sprague-Dawley rat at 10 mg/kg; type: ADME, organism-based; settings: in vivo; how it was run: as §2
# [10] = Stability in rat liver microsomes assessed as compound remaining at 1 uM after 60 mins; type: ADME, Microsome; settings: read-out: Stability
# How it was run: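 Pooled liver microsomes (0.5 mg/mL) were premixed with 0.1 M phosphate buffer pH 7.4, 6.5 mM MgCl2 and test compound (1 μM final, 0.2% DMSO). NADPH (1 mM) started the reaction at 37 °C, in duplicate. Minus-NADPH and testosterone controls were included. Aliquots were taken at 0, 5, 15, 30 and 60 min and quenched in acetonitrile containing internal standard.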
# T1 sequence (P15056 2-766 V600E limits assumed): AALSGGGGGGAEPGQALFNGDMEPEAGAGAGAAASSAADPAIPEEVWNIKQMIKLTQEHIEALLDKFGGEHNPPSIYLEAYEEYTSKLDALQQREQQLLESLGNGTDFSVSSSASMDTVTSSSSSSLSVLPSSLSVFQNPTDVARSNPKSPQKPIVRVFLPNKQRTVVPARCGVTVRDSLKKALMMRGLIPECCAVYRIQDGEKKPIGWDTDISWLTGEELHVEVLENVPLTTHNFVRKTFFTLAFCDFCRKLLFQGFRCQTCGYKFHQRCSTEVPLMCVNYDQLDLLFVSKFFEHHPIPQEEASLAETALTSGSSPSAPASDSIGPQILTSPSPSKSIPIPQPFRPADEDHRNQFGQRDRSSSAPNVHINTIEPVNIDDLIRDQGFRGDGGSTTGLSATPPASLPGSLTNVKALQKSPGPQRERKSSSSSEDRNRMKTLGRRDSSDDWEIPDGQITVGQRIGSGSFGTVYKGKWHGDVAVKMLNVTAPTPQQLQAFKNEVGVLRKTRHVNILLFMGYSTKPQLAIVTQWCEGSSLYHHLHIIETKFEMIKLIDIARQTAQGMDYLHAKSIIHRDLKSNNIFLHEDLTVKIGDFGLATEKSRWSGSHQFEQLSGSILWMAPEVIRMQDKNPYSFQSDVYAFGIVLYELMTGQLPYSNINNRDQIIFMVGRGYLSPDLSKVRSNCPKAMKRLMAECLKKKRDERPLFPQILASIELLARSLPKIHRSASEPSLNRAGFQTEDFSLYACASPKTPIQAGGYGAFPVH
pKd [1],pIC50 [2],AUC(0-inf) [3],Cmax [4],Tmax [5],clearance [6],Vd [7],half-life [8],bioavailability [9],"remaining at 1 h, 1 µM [10]",Compound,pIC50 (A-375)
–,–,–,–,–,–,–,–,–,–,COc1cc2ncnc(Oc3cccc(NC(=O)Nc4cccc(C(C)(C)C)c4)c3)c2cc1OC,5.75
7.07,6.30,–,–,–,–,–,–,–,–,COc1cc2ncnc(Oc3cccc(NC(=O)Nc4cc(C(C)(C)C)nn4C(C)C)c3)c2cc1OC,6.27
5.84,< 4.82,–,–,–,–,–,–,–,–,COc1cc2ncnc(Oc3cccc(NC(=O)Nc4cc(-c5ccccc5)no4)c3)c2cc1OC,5.15
7.31,6.19,–,–,–,–,–,–,–,–,COc1cc2ncnc(Oc3cccc(NC(=O)Nc4cc(C(C)(C)CO)on4)c3)c2cc1OC,< 4.82
6.91,5.95,–,–,–,–,–,–,–,–,COc1cc2ncnc(Oc3cccc(NC(=O)Nc4cc(C5CCCC5)no4)c3)c2cc1OC,5.36
7.41,7.08,–,–,–,–,–,–,–,–,COc1cc2ncnc(Sc3cccc(NC(=O)Nc4cc(C(C)(C)F)no4)c3)c2cc1OC,5.83
7.06,6.47,–,–,–,–,–,–,–,–,COc1cc2ncnc(Oc3cccc(NC(=O)Nc4cc(C(C)(C)C)nn4C)c3)c2cc1OC,5.37
7.13,6.85,–,–,–,–,–,–,–,–,COc1cc2ncnc(Sc3cccc(NC(=O)Nc4cc(C(C)(C)C(F)(F)F)on4)c3)c2cc1OC,< 4.82
7.35,6.96,–,–,–,–,–,–,–,–,COc1cc2ncnc(Oc3cccc(NC(=O)Nc4cc(C(C)(CF)CF)on4)c3)c2cc1OC,6.84
7.18,6.76,40.7 µM·h,4.7 µM,1.7 h,–,–,–,–,–,COc1cc2ncnc(Oc3cccc(NC(=O)Nc4cc(C(C)(C)C(F)(F)F)no4)c3)c2cc1OC,6.26
7.12,6.19,–,–,–,–,–,–,–,–,COc1cc2ncnc(Oc3cccc(NC(=O)Nc4cc(C(C)(F)F)no4)c3)c2cc1OC,6.16
7.11,5.65,–,–,–,–,–,–,–,–,COc1cc2ncnc(Oc3cccc(NC(=O)Nc4cc(C(F)(F)F)no4)c3)c2cc1OC,5.29
6.89,6.51,–,–,–,–,–,–,–,–,COc1cc2ncnc(Oc3cccc(NC(=O)Nc4cc(C5(C(F)(F)F)CCC5)no4)c3)c2cc1OC,5.65
6.53,7.68,25.9 µM·h,6.7 µM,1.3 h,3.1 mL/min/kg,0.3 L/kg,4.2 h,33%,–,COc1cc2ncnc(Oc3cccc(NC(=O)Nc4cc(C(C)(C)C)nn4-c4ccccc4)c3)c2cc1OC,–
7.30,7.03,–,–,–,–,–,–,–,–,COc1cc2ncnc(Sc3cccc(NC(=O)Nc4cc(C(C)(CF)CF)on4)c3)c2cc1OC,6.65
7.43,6.87,–,–,–,–,–,–,–,–,COc1cc2ncnc(Oc3cccc(NC(=O)Nc4cc(C5CCCC5)on4)c3)c2cc1OC,6.31
7.72,6.45,–,–,–,–,–,–,–,–,COc1cc2ncnc(Oc3cccc(NC(=O)Nc4cc(C(C)C)on4)c3)c2cc1OC,6.28
–,–,17 µM·h,11 µM,0.8 h,7.3 mL/min/kg,0.5 L/kg,19.2 h,49%,46%,COc1cc2ncnc(Oc3cccc(NC(=O)Nc4cc(C(C)(C)C)on4)c3)c2cc1OC,6.48

pKd [1],pIC50 [2],AUC(0-inf) [3],Cmax [4],Tmax [5],clearance [6],Vd [7],half-life [8],bioavailability [9],"remaining at 1 h, 1 µM [10]",Compound,pIC50 (A-375)
6.76,6.32,–,–,–,–,–,–,–,–,COc1cc2ncnc(Oc3cccc(NC(=O)Nc4cc(C(C)(C)C)nn4Cc4ccccc4)c3)c2cc1OC,5.73
–,–,–,–,–,–,–,–,–,–,COc1cc2ncnc(Oc3cccc(NC(=O)Nc4ccc(C(C)(C)C)cc4)c3)c2cc1OC,5.46
6.87,6.02,–,–,–,–,–,–,–,–,COc1cc2ncnc(Oc3cccc(NC(=O)Nc4cc(-c5ccccc5)on4)c3)c2cc1OC,< 4.82
7.32,6.48,–,–,–,–,–,–,–,–,COc1cc2ncnc(Oc3cccc(NC(=O)Nc4cc(C(C)(C)C#N)no4)c3)c2cc1OC,5.21
7.51,6.47,–,–,–,–,–,–,–,–,COc1cc2ncnc(Oc3cccc(NC(=O)Nc4cc(C(C)C)no4)c3)c2cc1OC,5.53
7.54,6.56,127 µM·h,21.1 µM,2 h,2.9 mL/min/kg,0.5 L/kg,3.5 h,100%,92%,COc1cc2ncnc(Oc3cccc(NC(=O)Nc4cc(C(C)(C)F)on4)c3)c2cc1OC,6.31
6.82,6.49,–,–,–,–,–,–,–,–,COCC(C)(C)c1cc(NC(=O)Nc2cccc(Oc3ncnc4cc(OC)c(OC)cc34)c2)no1,5.81
6.76,< 5.78,–,–,–,–,–,–,–,–,COc1cc2ncnc(Oc3cccc(NC(=O)Nc4cc(C(C)(C)C)nn4C4CCCCC4)c3)c2cc1OC,< 4.82
6.57,7.21,–,–,–,–,–,–,–,–,COc1cc2ncnc(Oc3cccc(NC(=O)Nc4cc(C(C)(C)C(F)(F)F)nn4-c4ccccc4)c3)c2cc1OC,–
–,–,1.9 µM·h,0.7 µM,0.8 h,9.8 mL/min/kg,1 L/kg,8.2 h,6%,51%,COc1cc2ncnc(Oc3cccc(NC(=O)Nc4cc(C(C)(C)C)no4)c3)c2cc1OC,–
7.51,6.33,–,–,–,–,–,–,–,–,COc1cc2ncnc(Sc3cccc(NC(=O)Nc4cc(C5(C(F)(F)F)CC5)on4)c3)c2cc1OC,6.65
7.00,6.17,–,–,–,–,–,–,–,–,COc1cc2ncnc(Oc3cccc(NC(=O)Nc4cc(C(C)(C)C)nn4CC(C)C)c3)c2cc1OC,5.93
6.88,6.47,–,–,–,–,–,–,–,–,COc1cc2ncnc(Oc3cccc(NC(=O)Nc4cc(C(C)(CF)CF)no4)c3)c2cc1OC,5.70
7.57,6.74,–,–,–,–,–,–,–,–,COc1cc2ncnc(Oc3cccc(NC(=O)Nc4cc(C5(C(F)(F)F)CC5)on4)c3)c2cc1OC,6.93
6.17,< 4.82,–,–,–,–,–,–,–,–,COc1cc2ncnc(Oc3cccc(NC(=O)Nc4cc(C)on4)c3)c2cc1OC,< 4.82
7.36,6.81,42 µM·h,7.9 µM,2 h,4 mL/min/kg,0.6 L/kg,4.7 h,48%,82%,COc1cc2ncnc(Oc3cccc(NC(=O)Nc4cc(C(C)(C)F)no4)c3)c2cc1OC,6.90
7.12,5.95,–,–,–,–,–,–,–,–,COc1cc2ncnc(Oc3cccc(NC(=O)Nc4cnn(C(C)(C)C)c4)c3)c2cc1OC,< 4.82
